In ChEMBL document CHEMBL1146358, “ANN-QSAR model for selection of anticancer leads from structurally heterogeneous series of compounds” (Eur J Med Chem, 2007):
≈ marks a conversion by molar mass, not a printed value.

Columns and labels:
Type in all cases: functional, cell-based
[1] = Growth inhibition of mouse L1210/0 cells
In short: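 Cells grown with test compound for 48 h at 37 C in humidified CO2-controlled atmosphere; cells counted by Coulter counter at end of incubation; IC50 = concentration reducing number of living cells by 50%.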

[2] = Growth inhibition of human Molt4/C8 cells; conditions: MOLT-4
In short: (§1)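 Cells grown with test compound for 72 h at 37 C in humidified CO2-controlled atmosphere; cells counted by Coulter counter at end of incubation; IC50 = concentration reducing number of living cells by 50%.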

[3] = Growth inhibition of human CEM/0 cells; conditions: CCRF-CEM; in short: as §1

| SMILES | IC50 [1] [µg/mL] | IC50 [2] [µg/mL] | IC50 [3] [µg/mL] |
| --- | --- | --- | --- |
| Cc1cn(C2CCCC2)c(=O)[nH]c1=O | 85.2 (≈ 439 µM) | 98.8 (≈ 509 µM) | 138 (≈ 710 µM) |
| O=c1[nH]c(=O)n(C2CCCC2)cc1F | 35.1 (≈ 177 µM) | 78.1 (≈ 394 µM) | 66 (≈ 333 µM) |
| O=c1ccn(C2CCCC2)c(=O)[nH]1 | 66.3 (≈ 368 µM) | 108 (≈ 599 µM) | 80 (≈ 444 µM) |
| O=c1[nH]c(=O)n(C2CCCC2)cc1Cl | 103 (≈ 480 µM) | 81.3 (≈ 379 µM) | 82 (≈ 382 µM) |
| O=c1[nH]c(=O)n(C2CCCC2)cc1I | 98.8 (≈ 323 µM) | 53.2 (≈ 174 µM) | 60.9 (≈ 199 µM) |
| O=c1[nH]c(=O)n(C2CCCC2)cc1Br | 50.3 (≈ 194 µM) | 97.2 (≈ 375 µM) | 37.1 (≈ 143 µM) |
